Cl transport mod – modulates chloride dependent transport by human KCC2 | Q9H2X9 | KCC2 cells, thallium flux FluoZin-2 fluorescence | B-score of Tl+ flux slope (higher = more flux/activation; lower = inhibition) at 10 µM | 2.2% of 190,000 active | AID 1456;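 active means thallium flux slope and its plate-corrected score both differing from the plate sample mean at a set confidence after two filtering rounds, in either direction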;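 further: slope of fluorescence scaled to starting intensity during 10 to 20 s after thallium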
KCNK3 block – human KCNK3 channel inhibition, primary screen. CHO-KCNK3 thallium flux, FluxOR fluorescence; active compounds read low. 0.84% of 340,000 active. B-score at 10 µM;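 active means B-score under library mean minus 4 SD, starting fluorescence ratio at most library mean plus 5 SD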;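 further: more negative B-score means stronger inhibition of thallium flux through KCNK3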
KCNQ1 act – potentiators or activators of human KCNQ1 potassium channel | CHO-K1 KCNQ1, thallium flux FluxOR fluorescence; active compounds read high | P51787 | 0.35% of 310,000 active | B-score at 10 µM | AID 2648;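 active means fluorescence ratio B-score, a plate-corrected score, at least three library SD, with initial intensity B-score within 5 SD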
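Assay system: CHO-K1 cells stably expressing KCNQ1; Medium: assay buffer with matched DMSO; Also added: K+/Tl+ depolarizing stimulus; Dosing: single dose; Timing: dye 90 min, compound 20 min, room temperature; Measured by: kinetic FluxOR thallium fluorescence, 10-s 1-Hz baseline, 110-s post-stimulus read; Read-out: peak-minus-minimum fluorescence over initial fluorescence, negative-control normalized, B-scored.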
hERG rescue – shields human hERG channel from block by proarrhythmic agents. Q12809. CHO-hERG, FluxOR thallium flux, dofetilide IC70 present. activation (rescue from dofetilide block), less the hit threshold, % at 10 µM. 0.51% of 310,000 active. AID 1511;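 active means activation above the mean of controls blocked by dofetilide plus 5 SD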;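 further: thallium influx through hERG after potassium depolarization seen as dye fluorescence rise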
KCNQ1 inh – human KCNQ1 channel inhibition; P51787; CHO-K1 KCNQ1, FluxOR thallium flux fluorescence; active compounds read high; B-score at 10 µM; 1.3% of 310,000 active; AID 2642;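 active means compounds whose thallium flux B-score, printed positive for inhibition, exceeds three library SD while starting fluorescence stays within three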;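 further: channel opened by potassium depolarization with thallium stimulus after 20 min compound exposure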
KCNK9 block – blocks the human KCNK9 two-pore domain potassium channel; AID 488922; Q9NPC2; 1.2% of 310,000 active; B-score at 10 µM; HEK293 KCNK9, FluxOR thallium flux fluorescence; active compounds read low;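 active means ratio B-score over 3 SD below the library mean, with starting fluorescence within 5 SD of its mean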;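 further: negative B-score means less thallium flux so channel inhibition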
KCC2 secondary – confirmation of human KCC2 transport modulators. normalised thallium flux (F/F0 slope) at 10 µM. shares compounds with Cl transport mod. 15% of 3,700 active. HEK293-KCC2, thallium flux, FluoZin2 fluorescence; active compounds read high;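 active means thallium flux slope above the same plate's solvent-only control mean plus 3 SD; inconclusive means the two replicate wells disagree; inactive means no significant difference from solvent-only control wells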
KCC2 bumet counter – thallium flux despite bumetanide block in KCC2 cells, secondary assay 3; shares compounds with Cl transport mod; normalized thallium flux at 10 µM; 49% of 3,700 active; HEK293-KCC2 + bumetanide/ouabain, thallium flux FluoZin2; active compounds read high;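 active means thallium entry rate above the same plate's blocked-transporter control wells by more than 3 SD; inconclusive means the two repeat wells disagree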;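 further: raw slope of fluorescence over initial fluorescence between 10 and 20 s after thallium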
KCC2 sec2 – KCC2 (human) modulation, second secondary assay; shares compounds with Cl transport mod; HEK293-KCC2, thallium flux FluoZin2 fluorescence; actives lie on both sides; F/F0 rise rate, 10–20 s post-thallium; normalized thallium flux at 10 µM; 23% of 3,700 active; AID 1715;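 active means thallium flux slope more than 3 SD above or below the plate's solvent-only control mean, mostly below; inconclusive means the two repeat wells disagreed; inactive means no significant shift from solvent-only controls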;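 further: raw slope with 0.1% DMSO as baseline and bumetanide as block control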
HEK293 Tl flux – acts in parental HEK cells, KCC2 counter-screen; shares compounds with Cl transport mod; HEK293 parental cells, thallium flux FluoZin2, ouabain; baseline-ratio fluorescence slope, 10–20 s after thallium; thallium flux rate (normalised fluorescence) at 10 µM; 46% of 3,700 active;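 active means thallium flux rate significantly above the same plate's solvent-only control wells, beyond their mean plus 3 SD; inconclusive means the two replicate wells gave conflicting results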
KCC2 retest ouab – confirmation of human KCC2 modulators with ouabain | raw Tl+ flux slope (below DMSO = inhibition, above = activation) at 10 µM | 48% of 3,700 active | AID 1717 | shares compounds with Cl transport mod | HEK293-KCC2, thallium flux FluoZin2 fluorescence; bidirectional: low = inhibitor, high = activator;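 active means thallium flux slope beyond 3 SD from same-plate DMSO control mean in most replicates, usually higher, sometimes lower; inconclusive means repeat tests gave conflicting results; inactive means no significant difference from controls in most replicates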;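 further: slope of initial-normalized fluorescence between seconds 10 and 20 after thallium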
HEK counter2 – counter-screen for KCC2 modulators: effect in parental HEK293 cells | shares compounds with Cl transport mod | thallium flux FluoZin-2 fluorescence slope | thallium flux slope at 10 µM | 33% of 3,700 active | AID 1718;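 active means thallium flux slope above the same plate's solvent-control mean plus 3 SD in both duplicate wells; inconclusive means duplicate wells that disagreed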;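 further: run without ouabain in cells lacking the KCC2 cotransporter; slope of fluorescence scaled to its starting value between 10 and 20 s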
* marks the source's active call; other numbers are inactive results; i = inactive; ? = inconclusive; nt = not tested or not shown. Hits are enriched below; roughly 4.1% of the tested compounds scored in any of these assays.

SMILES | Cl transport mod | KCNK3 block | KCNQ1 act | hERG rescue | KCNQ1 inh | KCNK9 block | KCC2 secondary | KCC2 bumet counter | KCC2 sec2 | HEK293 Tl flux | KCC2 retest ouab | HEK counter2
CC(=O)Nc1sc(-c2ccc(Cl)cc2)nc1-c1ccccc1 | 7.27* | i | i | -9.8 | i | i | 0.0192* | 0.0547* | 0.0329 | 0.00917* | 0.0238 | 0.0105
Cc1ccc(N2CC(C(=O)OCC(=O)c3ccc([N+](=O)[O-])cc3)CC2=O)cc1 (stereo not given) | nt | i | i | -7.2 | i | i | nt | nt | nt | nt | nt | nt
Cc1ccc(NC(=O)c2ccccc2-c2ccc(C(F)(F)F)cc2)cc1S(=O)(=O)N1CCOCC1 | 3.8* | i | i | -3.9 | i | i | 0.00554 | 0.00524 | 0.0271 | 0.00737 | 0.0178 | 0.0113
COc1ccc2cc(C(C)=O)c(=O)oc2c1 | 0.492 | i | i | -3.1 | i | i | nt | nt | nt | nt | nt | nt
Fc1ccccc1-n1c(-c2ccc3ccccc3n2)n[nH]c1=S | 4.53* | i | i | 0.0 | i | i | 0.0112 | 0.0223* | ? | ? | ? | 0.0119
Cc1ccc(C(=O)CCC2CCCCC2=O)cc1 (stereo not given) | nt | i | i | -1.6 | i | i | 0.00582 | 0.0119* | 0.0308 | 0.00746 | ? | 0.0105
COCCNc1cc(C)c(C#N)c2nc3ccccc3n12 | -0.882 | i | i | -4.8 | i | i | 0.0101 | ? | 0.0301 | 0.00711 | 0.0338 | ?
COc1ccc(S(=O)(=O)N2CCN(Cc3ccc4c(c3)OCO4)CC2)cc1 | nt | i | i | -5.7 | i | i | nt | nt | nt | nt | nt | nt
CC(C)CC(=O)NC1(C(F)(F)F)C(=O)Nc2c1c(=O)n(C)c(=O)n2C (stereo not given) | -3.54* | i | i | -4.6 | i | i | 0.00622 | 0.0051 | 0.0333 | 0.00824 | 0.0206 | 0.0106
CCC1CCCCN1C(=S)NC(=O)c1cc(Br)ccc1Cl (stereo not given) | nt | i | nt | nt | nt | nt | nt | nt | nt | nt | nt | nt
C/C(=N\NC(=S)NCc1ccccc1)c1ccc2ccccc2c1 | 6* | i | i | -9.4 | i | i | 0.00854 | 0.0192* | 0.0273 | 0.00851* | ? | 0.00931
CCOC(=O)COc1cc(-n2c(=S)[nH]c3ccccc3c2=O)c(Cl)cc1Cl | 4.35* | i | i | -8.5 | i | i | 0.00785 | 0.0215* | 0.0329 | 0.0135* | ? | 0.0161*
Cc1ccc(O)c(C2=NNC(c3ccc(Cl)cc3)C2)c1 (stereo not given) | 8.55* | i | i | -8.2 | i | i | 0.00936 | 0.0156* | 0.0335 | 0.0134* | 0.0265 | ?
CCCCC(=O)NNC(=S)NC(=O)c1ccc(C)cc1 | 39.2* | i | i | -7.0 | i | i | 0.0254* | 0.0643* | 0.0527* | 0.0524* | 0.0519* | 0.0559*
Cc1ccc(NC(=O)CSCC(=O)NCCc2ccccn2)c(C)c1 | 0.186 | i | i | -12.0 | i | i | nt | nt | nt | nt | nt | nt
O=C1NCCN(CC2CCN(CCc3ccc(Cl)c(Cl)c3)CC2)C1=O | nt | i | nt | nt | nt | nt | nt | nt | nt | nt | nt | nt

Assay outcomes (PubChem)
